Measured values published in ChEMBL document CHEMBL4392853, “Characterising covalent warhead reactivity” (Bioorg Med Chem, 2019).
Activity calls are given as the source filed them. The calls are words filed in the database; no cut-off is given here.

Columns and labels:
[1] = Irreversible drug reactivity against cysteine in PBS buffer by NMR assay
Procedure, shortened: (§1)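 Warhead reactivity toward cysteine was tracked by NMR, measuring the amount of warhead remaining in solution over time. Cysteine was used at 10x the warhead concentration, giving pseudo-first-order conditions. The rate constant is the gradient of the fitted line. Runs were at pH 7.4 and also at pH 9.8. Two warheads were run in triplicate and averaged; the others were run once.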

[2] = Irreversible drug reactivity against serine in PBS buffer by NMR assay
Procedure, shortened: (§2)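 NMR time-course following the warhead in solution with serine, with the amino acid at 10x the warhead concentration (pseudo-first-order). Run at pH 7.4. The rate constant was taken from the gradient of the line. Single determinations.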

[3] = Drug reactivity against cysteine in PBS buffer by NMR assay; procedure, shortened: as §1
[4] = Drug reactivity against serine in PBS buffer by NMR assay; procedure, shortened: as §2
[5] = Reversible drug reactivity against serine in PBS buffer by NMR assay; procedure, shortened: as §2
[6] = Reversible drug reactivity against cysteine in PBS buffer by NMR assay; procedure, shortened: as §1
[7] = Drug reactivity against cysteine in PBS buffer assessed as rate constant by NMR assay
Procedure, shortened: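 Warhead reacted in solution with cysteine held at 10x the warhead concentration, giving pseudo-first-order kinetics. Remaining warhead was followed over time by NMR, and the rate constant was taken from the gradient of the line. Runs were at pH 7.4 and also at pH 9.8. Two warheads were run in triplicate and averaged; all others were run once.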

[8] = Drug reactivity against cysteine in PBS buffer assessed as half life by NMR assay

SMILES | Activity [1] | Activity [2] | Activity [3] | Activity [4] | Activity [5] | Activity [6] | K [7] | T1/2 [8] [min]
CC1(C)S[C@@H]2[C@H](N)C(=O)N2[C@H]1C(=O)O | Active | Active | inactive | inactive | – | – | – | –
C=CC(=O)c1ccccc1 | – | – | Active | Active | Active | Active | – | –
O=S(=O)(F)c1ccccc1 | – | – | Active | Active | – | – | – | –
CN(C)C/C=C/C(=O)Nc1ccccc1 | – | – | Active | Active | Active | Active | – | –
N#Cc1ncccn1 | – | – | Active | Active | Active | Active | – | –
N#Cc1ccccn1 | – | – | inactive | inactive | Active | Active | – | –
c1ccc(C2CO2)cc1 (stereo not drawn) | – | – | Active | Active | Active | Active | – | –
OB1OCc2ccccc21 | – | – | inactive | inactive | Active | Active | – | –
O=C1CC(c2ccccc2)N1 (stereo not drawn) | Active | Active | inactive | inactive | – | – | – | –
N#Cc1ccccc1 | – | – | inactive | inactive | Active | Active | – | –
O=C(c1ccccc1)C(F)(F)F | – | – | inactive | inactive | Active | Active | – | –
COC(=O)Nc1ccccc1 | – | – | Active | Active | – | – | – | –
C=CS(=O)(=O)Nc1ccccc1 | – | – | Active | Active | Active | Active | 6.73 ×10⁻⁴ /s | 17.2
C#CC(=O)c1ccccc1 | – | – | Active | Active | Active | Active | – | –
O=C1CCN1c1ccccc1 | Active | Active | inactive | inactive | – | – | – | –
C=CC(=O)Nc1ccccc1 | – | – | Active | Active | Active | Active | 8.38 ×10⁻⁵ /s | –
